Results on 15 compounds are retold here after ChEMBL document CHEMBL2401617, “Synthesis and biological evaluation of some novel thiazole compounds as potential anti-inflammatory agents” (2013).

Broadly, the inhibition in vivo is the relative decrease from the control value, in per cent.

What all share (format): functional
Assay [1] concerns Serratia marcescens. Description: Antibacterial activity against Serratia marcescens IMRU 70 assessed as growth inhibition after 24 hrs by Kirby-Bauer disc diffusion method relative to ampicillin. Set-up: concentration or dose not given beside the values. The essentials:
(§1)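 Modified Kirby-Bauer disc diffusion on Mueller-Hinton agar spread with broth culture at about 10^8 cells/ml. Blank 8.0 mm paper discs were impregnated with test solution. Ampicillin discs at the same concentration and solvent served as positive control, and solvent discs as negative control. Plates were incubated at 35–37 °C, and inhibition-zone diameter (mm) was read at 24 h by caliper. % activity index = zone relative to ampicillin.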
(In general: Agar diffusion results depend on both activity and mobility in agar.)

Assay [2] deals with Proteus mirabilis. Description: Antibacterial activity against Proteus mirabilis NCTC 289 assessed as growth inhibition after 24 hrs by Kirby-Bauer disc diffusion method relative to ampicillin. More on the design: concentration or dose not given beside the values. In outline:
as §1

For assay [3], the system named is Bacillus cereus. The experiment in a line: Antibacterial activity against Bacillus cereus NCTC 14579 assessed as growth inhibition after 24 hrs by Kirby-Bauer disc diffusion method relative to ampicillin. In outline:
as §1

Assay [4] relates to Staphylococcus aureus. Description: Antibacterial activity against Staphylococcus aureus NCTC 7447 assessed as growth inhibition after 24 hrs by Kirby-Bauer disc diffusion method relative to ampicillin. More on the design: concentration or dose not given beside the values. The essentials: as §1
The subject of assay [5] is Rattus norvegicus. Description: Antiinflammatory activity in albino Wistar rat assessed as inhibition of carrageenan-induced paw oedema at 50 mg/kg, po administered 1 hr prior to carrageenan challenge measured at 4 hrs by plethysmometeric analysis relative to control. In outline:
(§2)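 Albino Wistar rats of either sex (130–150 g), 6 per group, fasted 12 h with water ad libitum. Test compounds were given orally at 50 mg/kg as DMSO solution; controls received 1 ml 20% v/v DMSO. One hour later, 0.1 ml 1% w/v carrageenan in 0.9% saline was injected into the left hind paw plantar region. Plethysmometer volume was read at 0 and 1–4 h. % inhibition = [1 − (Vt/Vc)] × 100.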
In general terms: The carrageenan paw model is a standard test of acute inflammation.

The test system of assay [6] is Rattus norvegicus. Description: Antiinflammatory activity in albino Wistar rat assessed as inhibition of carrageenan-induced paw oedema at 50 mg/kg, po administered 1 hr prior to carrageenan challenge measured at 3 hrs by plethysmometeric analysis relative to control. In outline: as §2
For assay [7], the system named is Rattus norvegicus. The experiment in a line: Antiinflammatory activity in albino Wistar rat assessed as inhibition of carrageenan-induced paw oedema at 50 mg/kg, po administered 1 hr prior to carrageenan challenge measured at 2 hrs by plethysmometeric analysis relative to control. The essentials: as §2
The test system of assay [8] is Rattus norvegicus. Description: Antiinflammatory activity in albino Wistar rat assessed as inhibition of carrageenan-induced paw oedema at 50 mg/kg, po administered 1 hr prior to carrageenan challenge measured at 1 hr post carrageenan challenge by plethysmometeric analysis relative to control. In outline: as §2
Assay [9] relates to Serratia marcescens. The experiment in a line: Antibacterial activity against Serratia marcescens IMRU 70 assessed as growth inhibition after 24 hrs by Kirby-Bauer disc diffusion method. In outline: as §1
The subject of assay [10] is Proteus mirabilis. Description: Antibacterial activity against Proteus mirabilis NCTC 289 assessed as growth inhibition after 24 hrs by Kirby-Bauer disc diffusion method. The essentials:
as §1

The subject of assay [11] is Bacillus cereus. Description: Antibacterial activity against Bacillus cereus NCTC 14579 assessed as growth inhibition after 24 hrs by Kirby-Bauer disc diffusion method. In outline:
as §1

In assay [12] the test system is Staphylococcus aureus. The experiment in a line: Antibacterial activity against Staphylococcus aureus NCTC 7447 assessed as growth inhibition after 24 hrs by Kirby-Bauer disc diffusion method. The essentials: as §1

For the compound `Nc1nc(-c2ccc(N3CCOCC3)cc2)cs1`, the Activity_index is recorded as 15.72% in the assay with Serratia marcescens [1], 9.52% in the assay on Proteus mirabilis [2], 17.39% in the assay on Bacillus cereus [3] and 20.83% in the assay with Staphylococcus aureus [4]. Moreover, the inhibition in vivo at 50 mg/kg with Rattus norvegicus [5] was 86.8%; with Rattus norvegicus [6], 75.3%; with Rattus norvegicus [7] it was 31.7%; with Rattus norvegicus [8], -17%. Also, the “diameter of the inhibition zone (DIZ)” value with Serratia marcescens [9] is on record as 3 mm; with Proteus mirabilis [10], 2 mm; with Bacillus cereus [11], 4 mm; with Staphylococcus aureus [12], 5 mm.

Consider `C/C(=N\NC1=NC(=O)C(C)S1)c1ccc(N2CCOCC2)cc1` (stereo unspecified), for which the Activity_index in the assay on Serratia marcescens [1] amounted to 10.52%; with Proteus mirabilis [2], 9.52%; in the assay on Bacillus cereus [3], 21.74%; in the assay on Staphylococcus aureus [4] it was 20.83%. Further, the “diameter of the inhibition zone (DIZ)” value in the assay on Serratia marcescens [9] is reported as 2 mm; with Proteus mirabilis [10], 2 mm; in the assay on Bacillus cereus [11], 5 mm; in the assay on Staphylococcus aureus [12], 5 mm.

As to `C/C(=N\NC1=NCC(=O)S1)c1ccc(N2CCOCC2)cc1`, the Activity_index was found to be 15.72% in the assay on Serratia marcescens [1], 9.52% in the assay with Proteus mirabilis [2], 16.67% in the assay with Bacillus cereus [3] and 20.83% in the assay with Staphylococcus aureus [4]. For the same compound, the inhibition in vivo at 50 mg/kg worked out at 78.2% with Rattus norvegicus [5], 63.4% in the assay with Rattus norvegicus [6], 28.6% in the assay on Rattus norvegicus [7] and 29.5% in the assay on Rattus norvegicus [8]. In addition, the “diameter of the inhibition zone (DIZ)” value is 3 mm in the assay on Serratia marcescens [9], 2 mm with Proteus mirabilis [10], 4 mm in the assay with Bacillus cereus [11] and 5 mm in the assay on Staphylococcus aureus [12].

Turning to `C/C(=N\Nc1nc(C)cs1)c1ccc(N2CCOCC2)cc1`, the Activity_index came to 15.72% with Serratia marcescens [1], 9.52% with Proteus mirabilis [2], 13.04% in the assay with Bacillus cereus [3] and 20.83% in the assay with Staphylococcus aureus [4]. The “diameter of the inhibition zone (DIZ)” value was 2 mm in the assay with Serratia marcescens [9], 2 mm with Proteus mirabilis [10], 3 mm in the assay with Bacillus cereus [11] and 5 mm in the assay on Staphylococcus aureus [12].

Take `C/C(=N\Nc1nc(-c2ccccc2)cs1)c1ccc(N2CCOCC2)cc1`: the Activity_index was found to be 15.72% with Serratia marcescens [1], 14.28% in the assay with Proteus mirabilis [2], 17.39% in the assay with Bacillus cereus [3] and 16.67% with Staphylococcus aureus [4]. Further, the inhibition in vivo at 50 mg/kg with Rattus norvegicus [5] is 79.1%; with Rattus norvegicus [6] it was 62.2%; in the assay with Rattus norvegicus [7] it was 35%; in the assay with Rattus norvegicus [8], -1.6%. The “diameter of the inhibition zone (DIZ)” value is given as 2 mm with Serratia marcescens [9], 3 mm in the assay with Proteus mirabilis [10], 4 mm with Bacillus cereus [11] and 4 mm with Staphylococcus aureus [12].

Regarding `C/C(=N\NC1=NC(=N)CS1)c1ccc(N2CCOCC2)cc1`, the Activity_index with Serratia marcescens [1] is 15.72%; with Proteus mirabilis [2], 9.52%; with Bacillus cereus [3], 17.39%; in the assay on Staphylococcus aureus [4], 20.83%. Moreover, the “diameter of the inhibition zone (DIZ)” value with Serratia marcescens [9] was determined as 3 mm; in the assay with Proteus mirabilis [10], 2 mm; in the assay on Bacillus cereus [11], 4 mm; with Staphylococcus aureus [12], 5 mm.

With `C/C(=N/NC(=O)/C(C#N)=C1/SC=C(c2ccccc2)N1c1ccccc1)c1ccc(N2CCOCC2)cc1`, the Activity_index in the assay with Serratia marcescens [1] amounted to 15.72%; with Proteus mirabilis [2], 9.52%; in the assay on Bacillus cereus [3], 17.39%; in the assay with Staphylococcus aureus [4], 20.83%. For the same compound, the “diameter of the inhibition zone (DIZ)” value worked out at 3 mm in the assay with Serratia marcescens [9], 2 mm in the assay with Proteus mirabilis [10], 4 mm with Bacillus cereus [11] and 5 mm with Staphylococcus aureus [12].

On to `CC1=C(O)N(c2ccccc2)/C(=C(/C#N)C(=O)N/N=C(/C)c2ccc(N3CCOCC3)cc2)S1`, for which the Activity_index with Serratia marcescens [1] is reported as 15.72%; in the assay on Proteus mirabilis [2] it was 14.28%; with Bacillus cereus [3], 13.04%; in the assay with Staphylococcus aureus [4], 20.83%. The “diameter of the inhibition zone (DIZ)” value was found to be 3 mm with Serratia marcescens [9], 3 mm with Proteus mirabilis [10], 3 mm in the assay on Bacillus cereus [11] and 5 mm with Staphylococcus aureus [12].

For the compound `C/C(=N/NC(=O)c1sc(=S)n(-c2ccccc2)c1N)c1ccc(N2CCOCC2)cc1`, the Activity_index turned out to be 15.72% in the assay on Serratia marcescens [1], 9.52% in the assay on Proteus mirabilis [2], 13.04% in the assay with Bacillus cereus [3] and 16.67% with Staphylococcus aureus [4]. Besides, the “diameter of the inhibition zone (DIZ)” value worked out at 2 mm in the assay on Serratia marcescens [9], 2 mm with Proteus mirabilis [10], 3 mm in the assay with Bacillus cereus [11] and 4 mm in the assay on Staphylococcus aureus [12].

In the case of `C/C(=N/NC(=O)c1sc(=S)n(-c2ccc3ccccc3c2)c1N)c1ccc(N2CCOCC2)cc1`, the Activity_index with Serratia marcescens [1] is listed as 15.72%; in the assay with Proteus mirabilis [2], 9.52%; in the assay on Bacillus cereus [3] it was 13.04%; with Staphylococcus aureus [4], 20.83%. For the same compound, the “diameter of the inhibition zone (DIZ)” value in the assay with Serratia marcescens [9] is recorded as 2 mm; with Proteus mirabilis [10] it was 2 mm; in the assay on Bacillus cereus [11] it was 3 mm; in the assay with Staphylococcus aureus [12] it was 5 mm.

For the compound `Cc1ccc(/C=N/c2nc(-c3ccc(N4CCOCC4)cc3)cs2)cc1`, the Activity_index was determined as 15.72% in the assay on Serratia marcescens [1], 9.52% in the assay on Proteus mirabilis [2], 17.39% in the assay on Bacillus cereus [3] and 16.67% with Staphylococcus aureus [4]. Further, the “diameter of the inhibition zone (DIZ)” value in the assay on Serratia marcescens [9] stood at 3 mm; with Proteus mirabilis [10], 2 mm; in the assay on Bacillus cereus [11], 4 mm; in the assay on Staphylococcus aureus [12] it was 4 mm.

As to `CC(=O)N(C(C)=O)c1nc(-c2ccc(N3CCOCC3)cc2)cs1`, the Activity_index stood at 15.72% with Serratia marcescens [1], 14.28% with Proteus mirabilis [2], 17.39% in the assay with Bacillus cereus [3] and 20.83% in the assay on Staphylococcus aureus [4]. Moreover, the “diameter of the inhibition zone (DIZ)” value in the assay with Serratia marcescens [9] worked out at 2 mm; with Proteus mirabilis [10], 3 mm; in the assay with Bacillus cereus [11], 4 mm; in the assay with Staphylococcus aureus [12], 5 mm.

As to `C/C(=N/c1nc(-c2ccccc2)cs1)c1ccc(N2CCOCC2)cc1`, the Activity_index worked out at 15.72% in the assay on Serratia marcescens [1], 14.28% with Proteus mirabilis [2], 17.39% in the assay on Bacillus cereus [3] and 20.83% in the assay on Staphylococcus aureus [4]. The inhibition in vivo at 50 mg/kg in the assay on Rattus norvegicus [5] came out at 81.6%; in the assay on Rattus norvegicus [6], 59.8%; in the assay with Rattus norvegicus [7], 22.9%; in the assay with Rattus norvegicus [8], 27.2%. Besides, the “diameter of the inhibition zone (DIZ)” value was 2 mm in the assay with Serratia marcescens [9], 3 mm in the assay on Proteus mirabilis [10], 4 mm in the assay with Bacillus cereus [11] and 5 mm in the assay on Staphylococcus aureus [12].

Take `C/C(=N\NC1=NC(=O)CS1)c1ccc(N2CCOCC2)cc1`: the Activity_index in the assay with Serratia marcescens [1] is given as 15.72%; with Proteus mirabilis [2], 14.28%; in the assay with Bacillus cereus [3] it was 17.39%; in the assay on Staphylococcus aureus [4] it was 16.67%. Besides, the inhibition in vivo at 50 mg/kg with Rattus norvegicus [5] is 35.7%; in the assay with Rattus norvegicus [6], 29%; with Rattus norvegicus [7] it was -8%; in the assay with Rattus norvegicus [8] it was -58.6%. The “diameter of the inhibition zone (DIZ)” value in the assay on Serratia marcescens [9] is given as 3 mm; in the assay on Proteus mirabilis [10] it was 3 mm; with Bacillus cereus [11], 4 mm; with Staphylococcus aureus [12], 4 mm.

For `CC1(C)S[C@@H]2[C@H](NC(=O)[C@H](N)c3ccccc3)C(=O)N2[C@H]1C(=O)O` [AMPICILLIN], the “diameter of the inhibition zone (DIZ)” value with Serratia marcescens [9] came out at 21 mm; with Proteus mirabilis [10] it was 21 mm; in the assay with Bacillus cereus [11], 23 mm; in the assay on Staphylococcus aureus [12] it was 24 mm.
